Measurements taken from ChEMBL document CHEMBL5223168, “Using Imidazo[2,1-b][1,3,4]thiadiazol Skeleton to Design and Synthesize Novel MNK Inhibitors” (ACS Med Chem Lett, 2023).
Calls of active or inactive are those of the source. No cut-off for these calls is given here.

Key:
[1] = target: MAP kinase-interacting serine/threonine-protein kinase 1 (Homo sapiens, UniProt Q9BUB5); experiment: Inhibition of MNK1 (unknown origin) incubated for 60 mins using CREB as substrate in presence of ATP by LANCE Ultra kinase assay
[2] = test system: 3T3-L1; experiment: Inhibition of MNK in mouse 3T3-L1 cells assessed as inhibition of eIF4E phosphorylation at 5 uM incubated for 2 hrs by Western blot analysis; assay type: cell-based
Outline: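 Mouse 3T3-L1 cells exposed to compound at 5 μM for 2 h; lysates resolved by SDS-PAGE and immunoblotted for phospho-eIF4E. Reference MNK inhibitor run in parallel at 1 μM.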

[3] = target: T1, mTORC1 (Homo sapiens) (UniProt P42345+Q8N122+Q9BVC4); experiment: Inhibition of mTORC1 in human LNCaP C4-2B cells assessed as inhibition of phosphorylation of S6K at Thr389 at 5 uM incubated for 2 hrs by Western blot analysis; assay type: cell-based
Outline: (§1)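 C4-2B prostate cancer cells treated with inhibitor; lysates probed by Western blot for p-eIF4E, p-S6K (Thr389), p-rpS6 (Ser240/244) and p-AKT (Ser473).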

[4] = target: T1, mTORC1 (Homo sapiens); experiment: Inhibition of mTORC1 in human LNCaP C4-2B cells assessed as inhibition of phosphorylation of rpS6 at Ser240/244 at 5 uM incubated for 2 hrs by Western blot analysis; assay type: cell-based; outline: as §1
[5] = target: mTORC2 (Homo sapiens) (UniProt P42345+Q6R327+Q9BVC4+Q9BPZ7); experiment: Inhibition of mTORC2 in human LNCaP C4-2B cells assessed as inhibition of phosphorylation of AKT at Ser473 at 5 uM incubated for 2 hrs by Western blot analysis; assay type: cell-based; outline: as §1
[6] = test system: MEF; experiment: Inhibition of MNK in MNK2 knockout mouse MEF cells assessed as inhibition of eIF4E phosphorylation at 3 uM incubated for 2 hrs by Western blot analysis; assay type: cell-based
Outline: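 MEFs lacking MNK1 or MNK2 (wild-type for comparison) treated 2 h at indicated concentrations; lysates immunoblotted for p-eIF4E, which reflects the remaining MNK isoform; quantified from three independent experiments, SEM.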

[7] = target: Mitogen-activated protein kinase 9 (Homo sapiens) (UniProt P45984); experiment: Inhibition of JNK2 (unknown origin) at 3 uM in presence of ATP by kinase assay
[8] = target: Eukaryotic translation initiation factor 4E (Homo sapiens) (UniProt P06730); experiment: Inhibition of eIF4E phosphorylation in human A549 cells at 5 uM and measured upto 96 hrs by Western blot analysis; assay type: cell-based
Outline: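 Cells maintained with compound at 5 μM for up to 6 days for cell counts; eIF4E phosphorylation followed by immunoblot for up to 96 h.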

[9] = test system: A549; experiment: Inhibition of colony formation in human A549 cells at 1 to 5 uM measured after 10 days by crystal violet staining based clonogenic assay; assay type: functional, cell-based; conditions: dose 1-5 µM, time 10.0 day
Outline: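 Clonogenic assay over 10 days; cells treated with DMSO vehicle or compound at indicated concentrations, plates scanned and colonies quantified from three independent experiments.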

[10] = test system: A549; experiment: Induction of cell cycle arrest in human A549 cells assessed as decrease in cyclin D3 level at 5 uM incubated for 24 hrs by Western blot analysis; assay type: functional, cell-based
Outline: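 A549 and MDA-MB-231 cells treated 24 h with 5 μM; lysates resolved by SDS-PAGE and immunoblotted for cyclin B1, cyclin D3 and MMP-3.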

[11] = test system: A549; experiment: Induction of cell cycle arrest in human A549 cells assessed as accumulation of cells at G2/M phase at 5 uM incubated for 8 hrs by propidium iodide staining based flow cytometry (Rvb=6.5%); assay type: functional
[12] = test system: A549; experiment: Antimigratory activity against human A549 cells assessed as inhibition of cell migration at 5 uM and measured upto 24 hrs by scratch wound healing assay; assay type: functional, cell-based
Outline: (§2)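 Scratch wound-healing: A549 or MDA-MB-231 monolayers wounded, then exposed to 5 μM compound or DMSO; wound imaged at 6 and 24 h; percentage change in wound area quantified by image analysis at each time point.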

[13] = test system: MDA-MB-231; experiment: Antimigratory activity against human MDA-MB-231 cells assessed as inhibition of cell migration at 5 uM and measured upto 24 hrs by scratch wound healing assay; assay type: functional, cell-based; outline: as §2
[14] = Apparent volume of distribution in mouse at 25 mg/kg, iv and measured upto 24 hrs; assay type: ADME, organism-based; conditions: in vivo, read-out: Vz
[15] = Cmax in mouse at 25 mg/kg, iv and measured upto 24 hrs; assay type: ADME, organism-based; design: dose 25 mg/kg, time < 24 hrs, route iv; conditions: in vivo
[16] = Tmax in mouse at 25 mg/kg, iv and measured upto 24 hrs; assay type: ADME, organism-based; conditions: in vivo
[17] = Apparent volume of distribution in mouse at 50 mg/kg, po and measured upto 24 hrs; assay type: ADME, organism-based; conditions: in vivo
[18] = Half life in mouse at 50 mg/kg, po and measured upto 24 hrs; assay type: ADME, organism-based; conditions: in vivo
[19] = Clearance in mouse at 50 mg/kg, po and measured upto 24 hrs; assay type: ADME, organism-based; conditions: in vivo
[20] = test system: A549; experiment: Antitumor activity against human A549 cells xenografted in BALB/C nude mouse assessed as T/C ratio at 150 mg/kg, po QD for 14 days; assay type: functional; conditions: time 14 day
Outline: (§3)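 A549 xenografts in nude mice; compound given orally once daily at 75 or 150 mg/kg for 14 days, irinotecan reference at 3 mg/kg; tumor growth tracked as T/C ratio (relative tumor proliferation rate); body weight monitored.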

[21] = test system: A549; experiment: Antitumor activity against human A549 cells xenografted in BALB/C nude mouse assessed as reduction in tumor volume at 75 to 150 mg/kg, po QD for 14 days; assay type: functional, organism-based; conditions: dose 75-150 mg/kg, time 14.0 day; outline: as §3
[22] = test system: MAP kinase-interacting kinase MNK1/2 (Homo sapiens); experiment: Inhibition of MNK in human U-937 cells assessed as inhibition of eIF4E phosphorylation at 10 uM incubated for 2 hrs by Western blot analysis
[23] = test system: MAP kinase-interacting kinase MNK1/2 (Homo sapiens); experiment: Inhibition of MNK in human SKM-1 cells assessed as inhibition of eIF4E phosphorylation at 10 uM incubated for 2 hrs by Western blot analysis
[24] = test system: MAP kinase-interacting kinase MNK1/2 (Homo sapiens); experiment: Inhibition of MNK in human NCI-H446 cells assessed as inhibition of eIF4E phosphorylation at 3 uM incubated for 2 hrs by Western blot analysis
[25] = test system: MAP kinase-interacting kinase MNK1/2 (Homo sapiens); experiment: Inhibition of MNK in human NCI-H1299 cells assessed as inhibition of eIF4E phosphorylation at 3 uM incubated for 2 hrs by Western blot analysis
[26] = test system: MV4-11; experiment: Induction of cell cycle arrest in human MV4-11 cells assessed as decrease in cyclin B1 level at 3 uM incubated for 24 hrs by Western blot analysis
[27] = test system: MAP kinase-interacting kinase MNK1/2 (Mus musculus); experiment: Inhibition of MNK in wild type mouse MEF cells assessed as inhibition of eIF4E phosphorylation at 3 uM incubated for 2 hrs by Western blot analysis

Sequence of Eukaryotic translation initiation factor 4E (Homo sapiens) (P06730 whole entry): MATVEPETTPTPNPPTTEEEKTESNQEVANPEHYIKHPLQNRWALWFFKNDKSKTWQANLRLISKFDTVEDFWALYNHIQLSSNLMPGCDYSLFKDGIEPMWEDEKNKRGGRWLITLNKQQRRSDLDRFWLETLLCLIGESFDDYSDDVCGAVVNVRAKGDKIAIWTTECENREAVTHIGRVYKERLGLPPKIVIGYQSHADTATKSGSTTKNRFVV
Sequence of MAP kinase-interacting serine/threonine-protein kinase 1 (Q9BUB5 whole entry): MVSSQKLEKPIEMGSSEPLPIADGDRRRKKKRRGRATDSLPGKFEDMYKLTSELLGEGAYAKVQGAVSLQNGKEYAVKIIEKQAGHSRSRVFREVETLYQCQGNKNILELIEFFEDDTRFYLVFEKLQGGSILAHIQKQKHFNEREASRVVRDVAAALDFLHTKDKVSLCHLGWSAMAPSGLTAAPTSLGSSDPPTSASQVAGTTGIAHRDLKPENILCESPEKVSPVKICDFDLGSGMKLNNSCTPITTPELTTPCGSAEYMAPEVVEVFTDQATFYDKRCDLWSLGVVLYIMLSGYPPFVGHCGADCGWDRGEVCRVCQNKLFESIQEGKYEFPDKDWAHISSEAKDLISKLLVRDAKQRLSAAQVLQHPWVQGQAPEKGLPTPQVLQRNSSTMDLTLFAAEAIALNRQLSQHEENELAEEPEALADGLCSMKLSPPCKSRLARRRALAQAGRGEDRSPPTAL
Sequence of Mitogen-activated protein kinase 9 (Homo sapiens) (P45984 whole entry, looked up): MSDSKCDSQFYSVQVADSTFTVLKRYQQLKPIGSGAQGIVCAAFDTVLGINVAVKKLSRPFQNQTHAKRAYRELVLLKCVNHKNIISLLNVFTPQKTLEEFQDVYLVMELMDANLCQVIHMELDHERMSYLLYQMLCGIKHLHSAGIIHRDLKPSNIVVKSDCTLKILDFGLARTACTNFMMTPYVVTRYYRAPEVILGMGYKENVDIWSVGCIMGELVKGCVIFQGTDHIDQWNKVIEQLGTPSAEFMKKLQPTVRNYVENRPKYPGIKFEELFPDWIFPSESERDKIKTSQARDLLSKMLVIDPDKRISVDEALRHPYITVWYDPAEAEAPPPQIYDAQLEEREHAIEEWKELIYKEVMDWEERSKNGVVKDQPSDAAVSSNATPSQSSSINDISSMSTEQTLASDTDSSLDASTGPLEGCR

## CN1CCN(C(=O)c2ccc(-c3nn4c(-c5ccc(C#N)cc5)cnc4s3)cc2)CC1
[1]
  IC50: 11.5 nM
[2]
  inhibition: Active
[3]
  inhibition: inactive
[4]
  inhibition: inactive
[5]
  inhibition: inactive
[6]
  inhibition: 50%
[7]
  inhibition: Active
[8]
  inhibition: Active
[9]
  inhibition: Dose-Dependent Effect
[10]
  Activity: Active
[11]
  Activity: 9%
[12]
  Activity: Active
[13]
  Activity: Active
[14]
  Vd: 1.52 L/kg
[15]
  Cmax: 32100 ng/mL
[16]
  Tmax: 4.8 min
[17]
  Vz: 3.155 L/kg
[18]
  half-life: 4.42 h
[19]
  CL/F: 8.45 mL/min/kg
[20]
  T/C: 0.5
[21]
  Activity: Dose-Dependent Effect
[22]
  inhibition: Active
[23]
  inhibition: Active
[24]
  inhibition: Active
[25]
  inhibition: Active
[26]
  Activity: Active
[27]
  inhibition: Active
